Among the data in ChEMBL document CHEMBL4052594, “Discovery of Pyrrolidine-Containing GPR40 Agonists: Stereochemistry Effects a Change in Binding Mode” (J Med Chem, 2017) are EC50, Ki and Intrinsic activity values, retold here.

Bounds are passed on as bounds.

As a reminder, the EC50 is the concentration giving half of the maximal effect. By Ki is commonly meant a measure of affinity in units of concentration, obtained from inhibition or displacement. A lower Ki goes with tighter binding.

Assay [1] deals with T1, Free fatty acid receptor 1 (Homo sapiens, UniProt O14842). Kind of assay: Agonist activity at human GPR40 expressed in CHO-A12 cells assessed as increase in intracellular calcium flux measured for 100 secs by FLIPR assay. In kind it is functional, cell-based. Background: Calcium assays in cells follow changes in intracellular calcium, usually with a dye or a luminescent sensor.
T1 sequence (O14842 whole entry): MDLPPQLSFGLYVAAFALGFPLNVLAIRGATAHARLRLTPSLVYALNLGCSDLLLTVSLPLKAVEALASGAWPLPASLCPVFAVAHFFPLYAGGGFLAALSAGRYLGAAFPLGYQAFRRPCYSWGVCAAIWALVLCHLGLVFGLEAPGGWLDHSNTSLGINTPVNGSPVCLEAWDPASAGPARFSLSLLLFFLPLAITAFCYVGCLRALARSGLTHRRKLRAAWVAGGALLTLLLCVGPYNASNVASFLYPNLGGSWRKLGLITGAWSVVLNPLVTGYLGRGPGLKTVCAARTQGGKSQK

For assay [2], the target named is Free fatty acid receptor 1 (Mus musculus, UniProt Q76JU9). The assay can be described thus: Agonist activity at mouse GPR40 expressed in CHO-A12 cells assessed as increase in intracellular calcium flux measured for 100 secs by FLIPR assay. The class given is functional, cell-based.
Free fatty acid receptor 1 (Mus musculus, UniProt Q76JU9), sequence (Q76JU9 whole entry): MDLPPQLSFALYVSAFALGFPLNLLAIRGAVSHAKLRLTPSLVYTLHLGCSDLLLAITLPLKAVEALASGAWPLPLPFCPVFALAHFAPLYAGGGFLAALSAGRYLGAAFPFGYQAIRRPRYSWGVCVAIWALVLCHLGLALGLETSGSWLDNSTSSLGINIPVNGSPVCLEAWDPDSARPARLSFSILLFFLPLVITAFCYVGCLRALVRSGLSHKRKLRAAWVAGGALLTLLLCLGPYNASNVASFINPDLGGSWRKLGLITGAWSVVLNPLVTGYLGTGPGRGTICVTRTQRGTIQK
Assay [3] has as its target T1, Free fatty acid receptor 1. The assay can be described thus: Binding affinity to human GPR40 expressed in HEK293 cell membranes after 1 hr by radioligand displacement based scintillation counting method. The gist of the method:
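Binding of human GPR40 measured as Ki against a radioligand. Mean of at least two runs. Displacement of the label appears as a negative slope and potentiation as a positive one.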

The target in assay [4] is Free fatty acid receptor 1 (Mus musculus) (UniProt Q76JU9). Kind of assay: Intrinsic activity at mouse GPR40 expressed in CHO-A12 cells assessed as increase in intracellular calcium flux at 8.3 uM measured for 100 secs by FLIPR assay […]. The class given is functional, cell-based.
Free fatty acid receptor 1 (Mus musculus), sequence (Q76JU9 whole entry): as above

For `O=C(O)C1CCN(c2ccc(OCc3ccc(Cl)cc3Cl)cc2)C1` (configuration not stated), the results for the EC50 in assay [1] and in assay [2] were 2100 nM and greater than 16000 nM, respectively.

Turning to `O=C(O)C[C@@H]1CCCN1c1ccc(Oc2ccccc2)cc1`, the EC50 in assay [1] is 560 nM; in assay [2], greater than 16000 nM. Besides, the Ki in assay [3] was determined as 6500 nM.

As to `COc1ccc(Oc2ccc(N3C[C@@H](C(F)(F)F)C[C@H]3CC(=O)O)cc2)c(C)c1`, the Ki in assay [3] is 39 nM. The EC50 in assay [2] was determined as 170 nM. Besides, in assay [4], the Intrinsic activity is 41%.

Take `O=C(O)C[C@@H]1CCCN1c1ccc(Oc2ccccc2F)cc1`: the EC50 in assay [1] was found to be 150 nM; in assay [2], 6900 nM. The compound also gave a Ki in assay [3] of 1300 nM. The Intrinsic activity in assay [4] was 50%.

With `O=C(O)C[C@@H]1CCCN1c1ccc(OCc2ccc(Cl)cc2Cl)cn1`, the results for the EC50 in assay [1] and in assay [2] were 220 nM and greater than 33000 nM, respectively.

For `Cc1ccccc1Cc1ccc(N2[C@H](CC(=O)O)CC[C@@H]2C)cc1`, the EC50 in assay [1] is 6200 nM; in assay [2], greater than 33000 nM.

With `O=C(O)C[C@@H]1C[C@H](C(F)(F)F)CN1c1ccc(Oc2ccccc2C(F)(F)F)cc1`, the EC50 in assay [1] was 310 nM; in assay [2], 1300 nM. For the same compound, the Intrinsic activity in assay [4] was 42%.

For the compound `CC(C)(C)c1ccccc1Oc1ccc(N2CCC[C@H]2CC(=O)O)cc1`, the EC50 is 6500 nM in assay [1] and greater than 17000 nM in assay [2].

As to `O=C(O)CC1CCN(c2ccc(OCc3ccc(Cl)cc3Cl)cc2)C1` (configuration not stated), the EC50 in assay [1] and in assay [2] was greater than 33000 nM in each case.

As to `O=C(O)C[C@H]1CCN1c1ccc(OCc2ccc(Cl)cc2Cl)cc1`, the EC50 was 13000 nM in assay [1] and greater than 17000 nM in assay [2].

For `Cc1ccccc1Sc1ccc(N2CCC[C@H]2CC(=O)O)cc1`, the EC50 in assay [1] is 570 nM; in assay [2], greater than 17000 nM.

For `COc1ccc(Oc2ccc(N3CCC[C@H]3CC(=O)O)cc2)cc1`, the EC50 is 520 nM in assay [1] and greater than 33000 nM in assay [2].

On to `Cc1ccccc1Cc1ccc(N2CCC[C@@]2(C)CC(=O)O)cc1`, for which the EC50 in assay [1] and in assay [2] was greater than 33000 nM each time. In addition, the affinity in assay [3] corresponds to a Ki of 23000 nM.

For `Cc1ccccc1Cc1ccc(N2C[C@@H](F)C[C@H]2CC(=O)O)cc1`, the EC50 was 74 nM in assay [1] and greater than 33000 nM in assay [2]. The same compound gave a Ki in assay [3] of 180 nM.

With `COc1ccc(F)c(-c2cccc(Oc3ccc(N4CCC[C@H]4CC(=O)O)cc3)c2C)c1`, the concentration giving a half-maximal response (EC50) in assay [1] stood at 310 nM; in assay [2], 3000 nM. Moreover, the Intrinsic activity in assay [4] was found to be 83%.

With `O=C(O)C[C@@H]1CCN1c1ccc(OCc2ccc(Cl)cc2Cl)cc1`, the concentration giving a half-maximal response (EC50) in assay [1] came to 260 nM; in assay [2], 440 nM. The Intrinsic activity in assay [4] came to 88%.

`CO[C@H]1C[C@@H](CC(=O)O)N(c2ccc(Oc3ccccc3C)cc2)C1` showed a Ki in assay [3] of 9000 nM. For the same compound, the EC50 in assay [2] stood at 960 nM. Moreover, the Intrinsic activity in assay [4] was found to be 76%.

Take `CCOc1ccccc1Oc1ccc(N2CCC[C@H]2CC(=O)O)cc1`: the EC50 is 1700 nM in assay [1] and greater than 33000 nM in assay [2].

With `Cc1cc(OCc2ccc(Cl)cc2Cl)ccc1N1CCC[C@H]1CC(=O)O`, the EC50 is 8900 nM in assay [1] and 14000 nM in assay [2]. Further, the Intrinsic activity in assay [4] was 70%.

For `COc1ccc(F)c(-c2ccc(Cc3ccc(N4C[C@@H](C(F)(F)F)C[C@@H]4CC(=O)O)cc3)c(C)c2)c1`, the values for the EC50 in assay [1] and in assay [2] were 150 nM and 53 nM, respectively. Also, in assay [4], the Intrinsic activity was 210%.

Consider `O=C(O)CC1CCCCCN1c1ccc(OCc2ccc(Cl)cc2Cl)cc1` (single isomer, unassigned; enantiomer 2), for which the EC50 in assay [1] was 11000 nM; in assay [2], greater than 33000 nM.

Consider `Cc1ccccc1COc1ccc(N2CCC[C@H]2CC(=O)O)cn1`, for which the EC50 in assay [1] is 450 nM; in assay [2], greater than 33000 nM. In assay [3], this compound had a Ki of 1800 nM.

Take `O=C(O)C1CC(=O)N(c2ccc(OCc3ccc(Cl)cc3Cl)cc2)C1` (configuration not stated): the concentration for a half-maximal effect (EC50) in assay [1] is 5000 nM; in assay [2], greater than 33000 nM.

As for `O=C(O)C[C@H]1CCCN1c1ccc(OCc2ccc(Cl)cc2Cl)cc1`, the EC50 in assay [1] was 880 nM; in assay [2], greater than 17000 nM.

Take `Cc1ccccc1COc1ccc(N2CCC[C@H]2CC(=O)O)cc1C`: the EC50 in assay [1] and in assay [2] was greater than 33000 nM in each case.

Turning to `O=C(O)CC1CCCCCN1c1ccc(OCc2ccc(Cl)cc2Cl)cc1` (single isomer, unassigned; enantiomer 1), the figures for the EC50 in assay [1] and in assay [2] were 6400 nM and greater than 16000 nM, respectively.

For the compound `Cc1ccc(Oc2ccc(N3CCC[C@H]3CC(=O)O)cc2)cc1`, the EC50 is 490 nM in assay [1] and greater than 33000 nM in assay [2].

In the case of `COc1ccc(F)c(-c2ccc(Cc3ccc(N4C[C@H](C(F)(F)F)C[C@H]4CC(=O)O)cc3)c(C)c2)c1`, the results for the EC50 in assay [1] and in assay [2] were 1700 nM and 1100 nM, respectively. For the same compound, the Intrinsic activity in assay [4] worked out at 140%.

As to `O=C(O)C[C@@H]1CCCN1c1ccc(Oc2ccc(Cl)cc2)cc1`, the results for the concentration for a half-maximal effect (EC50) in assay [1] and in assay [2] were 290 nM and greater than 33000 nM, respectively.

In the case of `Cc1ccccc1Cc1ccc(N2CC[C@H](c3ccccc3)[C@H]2CC(=O)O)cc1`, the results for the EC50 in assay [1] and in assay [2] were 11000 nM and greater than 33000 nM, respectively.

Regarding `Cc1ccccc1S(=O)(=O)c1ccc(N2CCC[C@H]2CC(=O)O)cc1`, the EC50 in assay [1] and in assay [2] was greater than 33000 nM throughout.

`O=C(O)C[C@@H]1C[C@H](C(F)(F)F)CN1c1ccc(Oc2ccccc2OC(F)(F)F)cc1`: the values for the 50% effective concentration (EC50) in assay [1] and in assay [2] were 170 nM and 740 nM, respectively. The Intrinsic activity in assay [4] was 44%.

Consider `Cc1cccc(C)c1Oc1ccc(N2C[C@@H](C(F)(F)F)C[C@H]2CC(=O)O)cc1`, for which the half-maximal effective concentration (EC50) in assay [1] was determined as 82 nM; in assay [2], 270 nM. For the same compound, in assay [4], the Intrinsic activity was found to be 36%.

On to `Cc1ccccc1C(=O)c1ccc(N2CCC[C@H]2CC(=O)O)cc1`, for which the EC50 in assay [1] is 4600 nM; in assay [2], greater than 33000 nM. This compound displayed a Ki in assay [3] greater than 33000 nM.

`O=C(O)C[C@@H]1CCCN1c1ccc(Oc2ccc(Cl)cc2Cl)cc1`: the results for the EC50 in assay [1] and in assay [2] were 360 nM and 3200 nM, respectively. For the same compound, in assay [4], the Intrinsic activity came out at 120%.

Consider `O=C(O)C[C@@H]1CCCN1c1ccc(Oc2cccc(Cl)c2)cc1`, for which the concentration giving a half-maximal response (EC50) in assay [1] was 680 nM; in assay [2] it was greater than 16000 nM.

As for `O=C(O)C[C@@H]1CCCN1c1ccc(Oc2ccccc2-c2ccccc2)cc1`, the figures for the EC50 in assay [1] and in assay [2] were 3500 nM and 1300 nM, respectively. Moreover, the Intrinsic activity in assay [4] turned out to be 72%.

As to `Cc1cccc(Oc2ccc(N3CCC[C@H]3CC(=O)O)cc2)c1`, the EC50 in assay [1] was found to be 260 nM; in assay [2], 2400 nM. Further, the Intrinsic activity in assay [4] was 83%.

Regarding `Cc1ccccc1[S+]([O-])c1ccc(N2CCC[C@H]2CC(=O)O)cc1` (mixture of isomers), the EC50 in assay [1] and in assay [2] was greater than 33000 nM each time.

Take `O=C(O)CC1CCCCN1c1ccc(OCc2ccc(Cl)cc2Cl)cc1` (single isomer, unassigned; enantiomer 1): the half-maximal effective concentration (EC50) in assay [1] and in assay [2] was greater than 33000 nM each time.

Consider `CN(C)c1cccc(Oc2ccc(N3CCC[C@H]3CC(=O)O)cc2)c1`, for which the half-maximal effective concentration (EC50) in assay [1] is 1300 nM; in assay [2], greater than 33000 nM.

Regarding `Cc1ccccc1Cc1ccc(N2C[C@@H](c3ccccc3)C[C@H]2CC(=O)O)cc1`, the concentration giving a half-maximal response (EC50) in assay [1] is greater than 17000 nM; in assay [2], greater than 33000 nM. The compound also yielded a Ki in assay [3] greater than 25000 nM.

`O=C(O)CC1CCCCN1c1ccc(OCc2ccc(Cl)cc2Cl)cc1` (single isomer, unassigned; enantiomer 2): the EC50 was greater than 17000 nM in assay [1] and greater than 33000 nM in assay [2].
